Measurements taken from the M2OR odorant receptor database.

Assays:
Conditions in all cases: stereoisomer not certain
Or1m1 (Mus musculus) = target: T1, Or1m1 (Mus musculus) (UniProt Q8VFM9)
T1 sequence (whole entry): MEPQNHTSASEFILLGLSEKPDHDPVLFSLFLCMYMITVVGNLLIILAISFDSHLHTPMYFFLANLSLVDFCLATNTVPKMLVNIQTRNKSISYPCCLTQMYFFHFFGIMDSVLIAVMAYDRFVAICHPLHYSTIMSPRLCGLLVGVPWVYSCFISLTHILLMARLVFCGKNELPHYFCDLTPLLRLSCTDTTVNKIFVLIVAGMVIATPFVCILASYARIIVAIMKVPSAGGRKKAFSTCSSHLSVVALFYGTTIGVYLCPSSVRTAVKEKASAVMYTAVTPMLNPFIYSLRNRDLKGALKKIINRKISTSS
In short: (§1)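 Each entry records the cell line, G-protein, co-transfected protein and tags used. Methods varied with the source, often transient luciferase assays in mammalian cell lines. A receptor–molecule pair is called responsive (active) if the original authors judged its signal statistically different from baseline and non-responsive (inactive) otherwise.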

Or5ar1 (Mus musculus) = target: T2, Or5ar1 (Mus musculus) (UniProt Q8VGS3)
T2 sequence (whole entry): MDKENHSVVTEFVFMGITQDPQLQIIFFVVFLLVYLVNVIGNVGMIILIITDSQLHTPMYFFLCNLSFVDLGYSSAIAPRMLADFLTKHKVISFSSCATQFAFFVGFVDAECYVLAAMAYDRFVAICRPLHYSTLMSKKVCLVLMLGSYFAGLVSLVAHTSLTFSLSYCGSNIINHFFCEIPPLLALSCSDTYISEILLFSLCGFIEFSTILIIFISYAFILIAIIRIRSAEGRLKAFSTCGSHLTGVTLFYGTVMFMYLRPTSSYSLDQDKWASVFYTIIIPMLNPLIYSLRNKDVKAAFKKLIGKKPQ
In short: as §1

UniProt A2ATE5 = target: T3, UniProt A2ATE5
T3 sequence (whole entry): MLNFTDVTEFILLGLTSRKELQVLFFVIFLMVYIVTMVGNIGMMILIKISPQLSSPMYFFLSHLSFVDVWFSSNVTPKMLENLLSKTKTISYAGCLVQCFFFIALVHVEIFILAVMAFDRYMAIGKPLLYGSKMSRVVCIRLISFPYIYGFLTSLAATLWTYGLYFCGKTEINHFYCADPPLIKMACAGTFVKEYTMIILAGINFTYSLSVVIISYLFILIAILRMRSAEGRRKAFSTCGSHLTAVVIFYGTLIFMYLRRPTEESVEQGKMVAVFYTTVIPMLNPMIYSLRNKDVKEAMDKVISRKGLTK
In short: as §1

UniProt A2AVB0 = target: T4, UniProt A2AVB0
T4 sequence (whole entry): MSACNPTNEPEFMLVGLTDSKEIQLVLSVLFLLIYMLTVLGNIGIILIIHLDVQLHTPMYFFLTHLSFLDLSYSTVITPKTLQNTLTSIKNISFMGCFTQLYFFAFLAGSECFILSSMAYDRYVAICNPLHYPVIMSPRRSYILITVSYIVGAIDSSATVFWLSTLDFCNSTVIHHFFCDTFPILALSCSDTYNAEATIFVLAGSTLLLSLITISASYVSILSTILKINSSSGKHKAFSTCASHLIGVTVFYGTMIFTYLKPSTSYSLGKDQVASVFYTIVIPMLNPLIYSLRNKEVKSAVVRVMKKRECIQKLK
In short: as §1

OR9G9 = tested on: OR9G9
OR9G9, sequence (as listed by the source): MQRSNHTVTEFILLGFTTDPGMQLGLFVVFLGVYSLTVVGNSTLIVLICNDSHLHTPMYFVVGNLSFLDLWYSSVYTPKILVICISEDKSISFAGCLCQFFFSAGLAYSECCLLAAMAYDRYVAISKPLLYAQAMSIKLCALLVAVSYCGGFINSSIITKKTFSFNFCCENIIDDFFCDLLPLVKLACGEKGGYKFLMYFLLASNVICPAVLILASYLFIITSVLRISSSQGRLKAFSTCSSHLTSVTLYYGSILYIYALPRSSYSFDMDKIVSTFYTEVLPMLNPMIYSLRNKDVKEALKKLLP
In short: as §1

OR9I1 (Homo sapiens) = OR9I1 (Homo sapiens) (UniProt Q8NGQ6)
OR9I1 (Homo sapiens), sequence (Q8NGQ6 whole entry): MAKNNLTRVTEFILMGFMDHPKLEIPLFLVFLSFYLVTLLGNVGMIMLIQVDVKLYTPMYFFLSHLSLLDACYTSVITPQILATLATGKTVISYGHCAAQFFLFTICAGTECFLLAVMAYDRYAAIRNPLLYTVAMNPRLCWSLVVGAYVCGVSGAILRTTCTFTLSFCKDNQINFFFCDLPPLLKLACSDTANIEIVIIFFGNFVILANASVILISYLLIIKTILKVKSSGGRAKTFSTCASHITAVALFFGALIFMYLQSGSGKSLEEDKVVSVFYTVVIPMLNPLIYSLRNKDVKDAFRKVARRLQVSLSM
In short: as §1

OR9K2 (Homo sapiens) = OR9K2 (Homo sapiens) (UniProt Q8NGE7)
OR9K2 (Homo sapiens), sequence (Q8NGE7 whole entry): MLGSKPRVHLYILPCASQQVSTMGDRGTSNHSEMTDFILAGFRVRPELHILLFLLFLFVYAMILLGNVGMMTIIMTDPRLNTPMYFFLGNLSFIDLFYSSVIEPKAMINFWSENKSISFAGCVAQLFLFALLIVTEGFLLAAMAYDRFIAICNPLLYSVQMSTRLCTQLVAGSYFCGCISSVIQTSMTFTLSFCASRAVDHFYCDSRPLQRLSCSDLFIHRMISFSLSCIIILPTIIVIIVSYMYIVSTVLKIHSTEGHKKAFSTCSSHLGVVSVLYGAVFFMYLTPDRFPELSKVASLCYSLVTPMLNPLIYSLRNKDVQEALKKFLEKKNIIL
In short: as §1

OR9K2 R207H = tested on: OR9K2 R207H
OR9K2 R207H, sequence (as listed by the source, stated change not applied): as the sequence (Q8NGE7 whole entry) above, with R207H counted along it
In short: as §1

OR9Q1 (Homo sapiens) = OR9Q1 (Homo sapiens) (UniProt Q8NGQ5)
OR9Q1 (Homo sapiens), sequence (Q8NGQ5 whole entry): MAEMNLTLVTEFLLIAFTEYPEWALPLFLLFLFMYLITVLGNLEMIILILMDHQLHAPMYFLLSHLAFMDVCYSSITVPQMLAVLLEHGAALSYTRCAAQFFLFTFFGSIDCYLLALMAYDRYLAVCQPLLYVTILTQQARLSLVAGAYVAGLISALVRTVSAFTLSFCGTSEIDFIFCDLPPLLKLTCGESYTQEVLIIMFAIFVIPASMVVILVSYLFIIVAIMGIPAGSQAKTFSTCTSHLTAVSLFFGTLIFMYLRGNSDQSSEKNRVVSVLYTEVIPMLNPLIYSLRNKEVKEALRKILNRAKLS
In short: as §1

OR9Q1 A83T = tested on: OR9Q1 A83T
OR9Q1 A83T, sequence (as listed by the source, stated change not applied): as the sequence (Q8NGQ5 whole entry) above, with A83T counted along it
In short: as §1

OR9Q2 (Homo sapiens) = OR9Q2 (Homo sapiens) (UniProt Q8NGE9)
OR9Q2 (Homo sapiens), sequence (Q8NGE9 whole entry): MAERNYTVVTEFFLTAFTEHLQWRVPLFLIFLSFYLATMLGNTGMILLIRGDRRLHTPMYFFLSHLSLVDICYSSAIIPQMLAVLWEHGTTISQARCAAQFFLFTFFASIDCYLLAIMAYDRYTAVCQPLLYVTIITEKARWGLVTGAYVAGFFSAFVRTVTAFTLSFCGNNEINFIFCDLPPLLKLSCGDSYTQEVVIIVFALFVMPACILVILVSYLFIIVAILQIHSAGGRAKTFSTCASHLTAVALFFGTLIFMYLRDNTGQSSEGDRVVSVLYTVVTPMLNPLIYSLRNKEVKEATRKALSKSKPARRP
In short: as §1

OR9Q2 C179R = tested on: OR9Q2 C179R
OR9Q2 C179R, sequence (as listed by the source, stated change not applied): as the sequence (Q8NGE9 whole entry) above, with C179R counted along it
In short: as §1

Or2c1 (Mus musculus) = target: T5, Or2c1 (Mus musculus) (UniProt P23275)
T5 sequence (whole entry): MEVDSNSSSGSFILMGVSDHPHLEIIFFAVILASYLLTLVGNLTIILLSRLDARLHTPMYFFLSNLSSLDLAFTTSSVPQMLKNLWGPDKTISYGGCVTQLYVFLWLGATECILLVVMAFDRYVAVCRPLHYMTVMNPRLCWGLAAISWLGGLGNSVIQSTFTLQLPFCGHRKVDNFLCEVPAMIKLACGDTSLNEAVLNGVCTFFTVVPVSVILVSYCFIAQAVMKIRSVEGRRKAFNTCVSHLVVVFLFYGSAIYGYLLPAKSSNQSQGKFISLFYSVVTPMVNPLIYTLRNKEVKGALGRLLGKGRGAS
In short: as §1

Or5p80 (Mus musculus) = target: T6, Or5p80 (Mus musculus) (UniProt Q8VG42)
T6 sequence (whole entry): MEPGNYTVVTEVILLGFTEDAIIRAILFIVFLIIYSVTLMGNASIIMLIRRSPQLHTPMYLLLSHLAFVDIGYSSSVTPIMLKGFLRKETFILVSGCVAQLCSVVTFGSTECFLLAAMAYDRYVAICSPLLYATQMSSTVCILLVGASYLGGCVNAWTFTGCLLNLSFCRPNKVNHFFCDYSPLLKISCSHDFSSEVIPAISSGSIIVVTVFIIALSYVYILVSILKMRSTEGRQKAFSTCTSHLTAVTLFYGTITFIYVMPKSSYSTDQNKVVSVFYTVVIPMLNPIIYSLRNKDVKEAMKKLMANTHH
In short: as §1

Or7a40 (Mus musculus) = target: T7, Or7a40 (Mus musculus) (UniProt Q9JHB2)
T7 sequence (whole entry): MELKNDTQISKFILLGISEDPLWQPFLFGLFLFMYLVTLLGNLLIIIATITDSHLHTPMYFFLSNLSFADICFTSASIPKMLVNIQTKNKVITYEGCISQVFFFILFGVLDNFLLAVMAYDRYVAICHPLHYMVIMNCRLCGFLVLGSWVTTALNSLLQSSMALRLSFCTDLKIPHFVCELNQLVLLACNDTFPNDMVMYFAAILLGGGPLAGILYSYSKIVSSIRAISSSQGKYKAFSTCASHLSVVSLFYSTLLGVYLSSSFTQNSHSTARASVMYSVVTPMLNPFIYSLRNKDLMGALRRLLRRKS
In short: as §1

UniProt A2AVB5 = target: T8, UniProt A2AVB5
T8 sequence (whole entry): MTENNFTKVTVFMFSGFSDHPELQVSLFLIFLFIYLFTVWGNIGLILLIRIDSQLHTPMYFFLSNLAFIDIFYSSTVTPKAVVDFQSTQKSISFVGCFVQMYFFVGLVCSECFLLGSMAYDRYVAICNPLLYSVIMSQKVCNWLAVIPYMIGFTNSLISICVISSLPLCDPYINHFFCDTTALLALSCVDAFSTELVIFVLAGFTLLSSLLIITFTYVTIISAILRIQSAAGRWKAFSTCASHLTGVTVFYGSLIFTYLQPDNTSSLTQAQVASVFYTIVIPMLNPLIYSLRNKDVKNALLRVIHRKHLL
In short: as §1

[1] = target: Olr226 (Rattus norvegicus) (UniProt P23270)
Olr226 (Rattus norvegicus), sequence (P23270 whole entry): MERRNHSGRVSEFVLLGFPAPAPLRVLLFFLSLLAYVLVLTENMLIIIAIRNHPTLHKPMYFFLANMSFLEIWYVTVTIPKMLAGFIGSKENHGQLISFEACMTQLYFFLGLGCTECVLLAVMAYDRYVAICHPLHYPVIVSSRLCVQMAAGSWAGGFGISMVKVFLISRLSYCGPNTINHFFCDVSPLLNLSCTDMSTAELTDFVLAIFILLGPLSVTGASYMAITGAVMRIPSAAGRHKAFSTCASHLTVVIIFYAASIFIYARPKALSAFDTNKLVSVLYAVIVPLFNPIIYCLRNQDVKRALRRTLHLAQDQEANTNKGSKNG
In short: as §1

Or5p57 (Mus musculus) = Or5p57 (Mus musculus) (UniProt Q8VEZ0)
Or5p57 (Mus musculus), sequence (Q8VEZ0 whole entry): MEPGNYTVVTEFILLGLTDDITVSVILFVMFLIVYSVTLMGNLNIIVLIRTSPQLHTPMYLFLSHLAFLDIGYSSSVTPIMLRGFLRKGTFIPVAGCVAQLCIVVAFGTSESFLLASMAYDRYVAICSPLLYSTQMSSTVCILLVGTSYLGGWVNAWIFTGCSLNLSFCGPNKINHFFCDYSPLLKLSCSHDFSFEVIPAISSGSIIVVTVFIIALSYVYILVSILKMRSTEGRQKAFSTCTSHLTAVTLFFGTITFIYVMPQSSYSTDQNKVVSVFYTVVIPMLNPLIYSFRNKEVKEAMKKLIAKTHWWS
In short: as §1

OR9G9 (Homo sapiens) = OR9G9 (Homo sapiens) (UniProt P0C7N8)
OR9G9 (Homo sapiens), sequence (P0C7N8 whole entry): as the sequence (as listed by the source) above, with G193C counted along it
In short: as §1

Or5an6 (Mus musculus) = Or5an6 (Mus musculus) (UniProt Q8VFV4)
Or5an6 (Mus musculus), sequence (Q8VFV4 whole entry): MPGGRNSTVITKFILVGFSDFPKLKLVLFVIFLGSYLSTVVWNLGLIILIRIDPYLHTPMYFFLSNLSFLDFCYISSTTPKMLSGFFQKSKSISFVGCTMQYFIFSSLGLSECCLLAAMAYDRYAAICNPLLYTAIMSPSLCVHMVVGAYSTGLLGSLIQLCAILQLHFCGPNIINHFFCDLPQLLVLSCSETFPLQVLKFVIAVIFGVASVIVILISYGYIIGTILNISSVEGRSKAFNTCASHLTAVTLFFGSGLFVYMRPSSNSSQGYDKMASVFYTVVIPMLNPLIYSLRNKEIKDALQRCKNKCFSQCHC
In short: as §1

Compound: CCCCCCC(Br)C(=O)O (configuration not stated)
- odorant receptor agonist call (Or1m1 (Mus musculus)): inactive
- odorant receptor agonist call (Or5ar1 (Mus musculus)): inactive
- odorant receptor agonist call (UniProt A2ATE5): inactive
- odorant receptor agonist call (UniProt A2AVB0): inactive

Compound: C=C(C)C1CC=C(C=O)CC1 (configuration not stated)
- odorant receptor agonist call (Or1m1 (Mus musculus)): inactive
- odorant receptor agonist call (Or5ar1 (Mus musculus)): inactive
- odorant receptor agonist call (UniProt A2ATE5): inactive
- odorant receptor agonist call (UniProt A2AVB0): inactive

Compound: O=Cc1ccc2c(c1)OCO2
- odorant receptor agonist call (Or1m1 (Mus musculus)): inactive
- odorant receptor agonist call (Or5ar1 (Mus musculus)): inactive
- odorant receptor agonist call (UniProt A2ATE5): inactive
- odorant receptor agonist call (UniProt A2AVB0): inactive

Compound: C=CCOC(=O)Cc1ccccc1
- odorant receptor agonist call (OR9G9): inactive
- odorant receptor agonist call (OR9I1 (Homo sapiens)): inactive
- odorant receptor agonist call (OR9K2 (Homo sapiens)): inactive
- odorant receptor agonist call (OR9K2 R207H): inactive
- odorant receptor agonist call (OR9Q1 (Homo sapiens)): inactive
- odorant receptor agonist call (OR9Q1 A83T): inactive
- odorant receptor agonist call (OR9Q2 (Homo sapiens)): inactive
- odorant receptor agonist call (OR9Q2 C179R): inactive
- odorant receptor agonist call (Or1m1 (Mus musculus)): inactive
- odorant receptor agonist call (Or2c1 (Mus musculus)): active
- odorant receptor agonist call (Or5ar1 (Mus musculus)): inactive
- odorant receptor agonist call (Or5p80 (Mus musculus)): inactive
- odorant receptor agonist call (Or7a40 (Mus musculus)): inactive
- odorant receptor agonist call (UniProt A2ATE5): inactive
- odorant receptor agonist call (UniProt A2AVB0): inactive
- odorant receptor agonist call (UniProt A2AVB5): inactive

Compound: CC(C=O)Cc1ccc2c(c1)OCO2 (configuration not stated)
- odorant receptor agonist call [1]: inactive
- odorant receptor agonist call (Or1m1 (Mus musculus)): inactive
- odorant receptor agonist call (Or5ar1 (Mus musculus)): inactive
- odorant receptor agonist call (UniProt A2ATE5): inactive
- odorant receptor agonist call (UniProt A2AVB0): inactive

Compound: Oc1ccccc1Br
- odorant receptor agonist call (Or1m1 (Mus musculus)): inactive
- odorant receptor agonist call (Or5ar1 (Mus musculus)): inactive
- odorant receptor agonist call (UniProt A2ATE5): inactive
- odorant receptor agonist call (UniProt A2AVB0): inactive

Compound: O=C(O)CCCCCCCBr
- odorant receptor agonist call (Or5p57 (Mus musculus)): inactive

Compound: Cc1ccc(OC(=O)Cc2ccccc2)cc1
- odorant receptor agonist call (Or1m1 (Mus musculus)): inactive
- odorant receptor agonist call (Or5ar1 (Mus musculus)): inactive
- odorant receptor agonist call (UniProt A2ATE5): inactive
- odorant receptor agonist call (UniProt A2AVB0): inactive

Compound: Cc1c([N+](=O)[O-])c(C)c([N+](=O)[O-])c(C(C)(C)C)c1[N+](=O)[O-]
- odorant receptor agonist call (OR9G9 (Homo sapiens)): inactive
- odorant receptor agonist call (OR9I1 (Homo sapiens)): inactive
- odorant receptor agonist call (OR9K2 (Homo sapiens)): inactive
- odorant receptor agonist call (OR9Q1 (Homo sapiens)): inactive
- odorant receptor agonist call (OR9Q2 (Homo sapiens)): inactive
- odorant receptor agonist call (Or5an6 (Mus musculus)): active

Compound: C=CCc1ccccc1
- odorant receptor agonist call (Or2c1 (Mus musculus)): active
- odorant receptor agonist call (Or5ar1 (Mus musculus)): inactive
- odorant receptor agonist call (Or5p80 (Mus musculus)): inactive
- odorant receptor agonist call (Or7a40 (Mus musculus)): inactive
- odorant receptor agonist call (UniProt A2AVB5): inactive

Compound: CSSC
- odorant receptor agonist call (Or1m1 (Mus musculus)): inactive
- odorant receptor agonist call (Or5ar1 (Mus musculus)): inactive
- odorant receptor agonist call (UniProt A2ATE5): inactive
- odorant receptor agonist call (UniProt A2AVB0): inactive

Compound: CC(=O)c1cc(C(C)(C)C)cc2c1CCC2(C)C
- odorant receptor agonist call (Or5an6 (Mus musculus)): active

Compound: COc1ccc(C=O)cc1
- odorant receptor agonist call (Or1m1 (Mus musculus)): inactive
- odorant receptor agonist call (Or5ar1 (Mus musculus)): inactive
- odorant receptor agonist call (UniProt A2ATE5): inactive
- odorant receptor agonist call (UniProt A2AVB0): inactive

Compound: O=Cc1ccccc1
- odorant receptor agonist call (Or1m1 (Mus musculus)): inactive
- odorant receptor agonist call (Or5ar1 (Mus musculus)): inactive
- odorant receptor agonist call (UniProt A2ATE5): inactive
- odorant receptor agonist call (UniProt A2AVB0): inactive

Compound: CCC1CCC(=O)O1 (configuration not stated)
- odorant receptor agonist call (Or2c1 (Mus musculus)): inactive
- odorant receptor agonist call (Or5ar1 (Mus musculus)): inactive
- odorant receptor agonist call (Or5p80 (Mus musculus)): inactive
- odorant receptor agonist call (Or7a40 (Mus musculus)): inactive
- odorant receptor agonist call (UniProt A2AVB5): inactive

Compound: OCc1ccc2c(c1)OCO2
- odorant receptor agonist call (Or1m1 (Mus musculus)): inactive
- odorant receptor agonist call (Or5ar1 (Mus musculus)): inactive
- odorant receptor agonist call (UniProt A2ATE5): inactive
- odorant receptor agonist call (UniProt A2AVB0): inactive

Compound: O=CC=Cc1ccccc1
- odorant receptor agonist call (OR9G9): active
- odorant receptor agonist call (Or1m1 (Mus musculus)): inactive
- odorant receptor agonist call (Or5ar1 (Mus musculus)): inactive
- odorant receptor agonist call (UniProt A2ATE5): inactive
- odorant receptor agonist call (UniProt A2AVB0): inactive

Compound: O=c1cc(O)c2ccccc2o1
- odorant receptor agonist call (Or1m1 (Mus musculus)): inactive
- odorant receptor agonist call (Or2c1 (Mus musculus)): inactive
- odorant receptor agonist call (Or5ar1 (Mus musculus)): inactive
- odorant receptor agonist call (Or5p80 (Mus musculus)): inactive
- odorant receptor agonist call (Or7a40 (Mus musculus)): inactive
- odorant receptor agonist call (UniProt A2ATE5): inactive
- odorant receptor agonist call (UniProt A2AVB0): inactive
- odorant receptor agonist call (UniProt A2AVB5): inactive

Compound: CCCCC(Br)C(=O)O (configuration not stated)
- odorant receptor agonist call (Or1m1 (Mus musculus)): inactive
- odorant receptor agonist call (Or5ar1 (Mus musculus)): inactive
- odorant receptor agonist call (UniProt A2ATE5): inactive
- odorant receptor agonist call (UniProt A2AVB0): inactive
